This is an account of results in ChEMBL document CHEMBL4513216, “Probing the Open Global Health Chemical Diversity Library for Multistage-Active Starting Points for Next-Generation Antimalarials” (ACS Infect Dis, 2020).

The data set is described as follows: Toxicity liver stage against HepG2, at 10uM. The class given is cell-based. Further details: test concentration 10 uM, cell line HepG2-A16-CD81EGFP. The settings on record: human, HepG2-A16-CD81EGFP cells; read-out: INHIBITION
An outline of the steps:
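Uninfected HepG2-A16-CD81EGFP cells, 3 × 10^3 per well, 1536-well, plated on prespotted compound at 10 μM final, parasite-free screening media added to match infected plates; puromycin 10 μM positive, DMSO 0.5% negative; run in parallel with 48 h PbLuc assay at 37 °C, 5% CO2; viability by CellTiter-Glo luminescence, normalized to controls.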
As to `CC(C)CCC(=O)N1CCN(C(=O)c2ccc(-n3cccn3)cc2)CC1`, the cytotoxicity at 10 µM was found to be 4.28%.

For the compound `CCOc1nc2cnccc2n(CC(=O)Nc2ccccc2OC)c1=O`, the cytotoxicity at 10 µM is -15%.

Consider `OC[C@@H]1[C@H]2CN(c3ccccn3)CCN2C[C@H]1c1ccccc1`, for which the cytotoxicity at 10 µM was -8.43%.

Consider `Cc1cc(NC(=O)C(C)Cn2cncn2)no1` (stereo not given), for which the cytotoxicity at 10 µM was -5.18%.

Regarding `O=C(NCc1nc2ccccc2[nH]1)c1cc2n(n1)CCCO2`, the cytotoxicity at 10 µM was -5.43%.

Regarding `O=C(c1ccccn1)N1CCC(Oc2ncccc2Cl)CC1`, the cytotoxicity at 10 µM is 3.07%.

With `CCS(=O)(=O)N1C[C@H]2CN(Cc3cccc(C)c3)C(=O)[C@H]2C1`, the cytotoxicity at 10 µM amounted to 2.9%.

As for `COCCN1Cc2ccccc2C2(CCN(C(=O)c3ccno3)CC2)C1`, the cytotoxicity at 10 µM came to 5.58%.

With `O=C(Cc1cccnc1)N1CCC2(CCN(C3CCOC3)CC2)C1` (stereo not given), the cytotoxicity at 10 µM was 5.08%.

As to `CSc1nc2cc(C)n(CC(=O)Nc3nccs3)c2c(=O)n1CC(C)C`, the cytotoxicity at 10 µM is -12.6%.

For the compound `CCOC(=O)Cc1cs/c(=N/C(=O)COc2cnc(C)cc2O)[nH]1`, the cytotoxicity at 10 µM was determined as 4.62%.

Regarding `O=c1ccc(-c2cccs2)nn1CN1CCOCC1`, the cytotoxicity at 10 µM stood at 5.68%.

Take `CN(C)C(=O)NC[C@H]1OC[C@@H]2CCN(Cc3ccoc3)C[C@@H]21`: the cytotoxicity at 10 µM turned out to be 2.82%.

Turning to `Cn1cccc1CN1CCC2(CCCN(C(=O)Cc3cccnc3)C2)C1` (stereo not given), the cytotoxicity at 10 µM was found to be 7.17%.

Take `O=C(c1ccsc1)N1CC[C@H]2C[C@@H](c3nnc(C4CC4)o3)O[C@@H]2C1`: the cytotoxicity at 10 µM was -7.36%.

In the case of `COc1ccc(OC)c(C(C)NC(=O)c2nn(C)c(C)c2Br)c1` (stereo not given), the cytotoxicity at 10 µM is 5.38%.

For `CC(=O)N1CCN(C(=O)c2[nH]nnc2Nc2ccccc2F)CC1`, the cytotoxicity at 10 µM came to 2.1%.

Consider `CC1(c2nccs2)CCN(C(=O)CC2CCOCC2)CC1`, for which the cytotoxicity at 10 µM was -0.29%.

On to `CS(=O)(=O)N1CCCC(Cc2cncc(-c3ccccc3C(=O)O)n2)C1` (stereo not given), for which the cytotoxicity at 10 µM was -6.41%.

For `Cc1cc(-c2cnn(CCNC(=O)CCn3cccn3)c2C2CC2)on1`, the cytotoxicity at 10 µM was -4.66%.

`CCc1nccn1-c1cncc(C2CCCN2Cc2ccccn2)n1` (stereo not given): the cytotoxicity at 10 µM was -3.47%.

As to `O=C(C1CCCC1)N1CCn2c(nnc2C2CCCNC2)C1` (stereo not given), the cytotoxicity at 10 µM came to 1.19%.

Turning to `CC(NCCCN1CCCC1=O)c1cc(Br)ccc1O` (stereo not given), the cytotoxicity at 10 µM is -1.41%.

Take `O=C(Cc1c(F)cccc1Cl)NC1CCCCNC1=O` (stereo not given): the cytotoxicity at 10 µM amounted to 1.91%.

As for `Cc1ccc(CN(C)C(=O)CNC(=O)N2CCc3ccccc3C2)o1`, the cytotoxicity at 10 µM was found to be 5.95%.

With `c1ncn(CC2CCCN(CC3CCCCC3)C2)n1` (stereo not given), the cytotoxicity at 10 µM worked out at 4.61%.

For `COc1c(Cl)cccc1NCc1csc(C)n1`, the cytotoxicity at 10 µM is -10.1%.

As for `CC(C)c1noc(CCC(=O)N2CCCC(n3ccnc3)C2)n1` (stereo not given), the cytotoxicity at 10 µM was determined as 5.58%.

With `CC(C)c1n[nH]c(C2CN(Cc3ccno3)CCO2)n1` (stereo not given), the cytotoxicity at 10 µM came out at 5.49%.

Turning to `Cc1nc2c(c(C)c1CC(=O)Nc1ccnn1C(C)C)c(=O)[nH]n2C`, the cytotoxicity at 10 µM turned out to be 13%.

On to `CN(Cc1ccco1)Cc1ccccc1CNC(=O)c1c[nH]nn1`, for which the cytotoxicity at 10 µM is -2.89%.

As to `CC(OCC(F)(F)F)C(=O)N1CCCC1` (stereo not given), the cytotoxicity at 10 µM is -14%.

Consider `Cc1ccc(OCC(=O)NCc2ccco2)nc1`, for which the cytotoxicity at 10 µM was -0.224%.

Turning to `CC(C)COC1CCN(C(=O)c2cc3ccccc3c(=O)[nH]2)CC1`, the cytotoxicity at 10 µM was 9.05%.

With `CCc1nnc2n1CCN(C(=O)c1ccc3[nH]nnc3c1)C2`, the cytotoxicity at 10 µM is -0.337%.

As to `COc1ccccc1C(=O)NCCCN1CCCC1C(=O)N(C)C` (stereo not given), the cytotoxicity at 10 µM was -2.94%.

Consider `CCC(CNC(=O)c1nc(=O)[nH][nH]1)Oc1cccc(C(F)(F)F)c1` (stereo not given), for which the cytotoxicity at 10 µM is -6.25%.

With `CCN(CCc1nccs1)C(=O)c1ccco1`, the cytotoxicity at 10 µM worked out at 15.4%.

`O=C(c1ccc[nH]1)N1CCCC1c1nc(-c2ccccc2)n[nH]1` (stereo not given): the cytotoxicity at 10 µM was found to be 2.57%.

Regarding `Cc1cccc2nc(CSCc3nnnn3C(C)C)cn12`, the cytotoxicity at 10 µM was 1.24%.

`Cc1ccc(OCC(O)Cn2ncc3cnn(C)c(=O)c32)cc1` (stereo not given): the cytotoxicity at 10 µM is -3.49%.

`Cc1ccc(C2CSCCN2C(=O)c2cc(C(N)=O)cs2)o1` (stereo not given): the cytotoxicity at 10 µM came to 5.48%.

`Cc1csc(CN(C)C(=O)Nc2cc(F)cc(N3CCCC3)c2)n1`: the cytotoxicity at 10 µM was determined as 8.16%.

With `Cc1cccc(C(C)CNS(=O)(=O)CCCC#N)c1` (stereo not given), the cytotoxicity at 10 µM is -2.17%.

For `N#Cc1c(F)cccc1N1CCCC(C(=O)Nc2nccs2)C1` (stereo not given), the cytotoxicity at 10 µM was 8.92%.

On to `Cc1ccnc(NC(=O)CSCc2cccnc2)c1`, for which the cytotoxicity at 10 µM was -42.2%.

Take `O=C1CC(NS(=O)(=O)N2CCOCC2)CN1Cc1ccccc1` (stereo not given): the cytotoxicity at 10 µM is 4.19%.

In the case of `CSC(C)(C)CNC(=O)NCC[S+]([O-])c1ccccc1` (stereo not given), the cytotoxicity at 10 µM was determined as 15.5%.

With `Cc1nc(C(=O)N2CCN(C(C)c3ccccc3F)CC2)cs1` (stereo not given), the cytotoxicity at 10 µM is -0.462%.

Consider `CCCN1CCC(N(Cc2ncc(C)o2)C(C)=O)C1` (stereo not given), for which the cytotoxicity at 10 µM was -13.1%.

For the compound `NC(=O)CN1CCCN(C(=O)c2ccn(-c3ccccc3)n2)CC1`, the cytotoxicity at 10 µM is -1.61%.

Turning to `O=C(Nc1ccnc(OC2CCOC2)c1)c1cc(F)ccc1F` (stereo not given), the cytotoxicity at 10 µM was found to be 5.87%.

Consider `O=C(NCCCNC(=O)c1cccc(O)c1)NCc1ccccc1F`, for which the cytotoxicity at 10 µM is -6.42%.

With `COc1cccc(CC(=O)N2CC[C@@H]3CN(C)S(=O)(=O)[C@@H]3CC2)c1`, the cytotoxicity at 10 µM is -2.36%.

In the case of `CC(=O)N1CC[C@H]2OCC[C@@H](C(=O)Nc3cccnc3C)[C@@H]2C1`, the cytotoxicity at 10 µM is 11.3%.

Turning to `Cc1cccc(NC(=O)N2CCC3(CCC(C(=O)N(C)C)O3)CC2)c1` (stereo not given), the cytotoxicity at 10 µM was -107%.

For the compound `COC[C@@H]1CC[C@H]2[C@H](CCN2S(=O)(=O)c2ccc(C)cc2)O1`, the cytotoxicity at 10 µM is -1.05%.

For `CSc1ncc(CN(C)C(C)c2cccnc2)cn1` (stereo not given), the cytotoxicity at 10 µM worked out at 2.1%.

Take `COc1cccc(CC(=O)N2CCCN(c3ccnc(C)c3)CC2)c1`: the cytotoxicity at 10 µM is -7.06%.

As to `COCCCn1cnnc1CNC(=O)c1[nH]c2c(C)cc(C)cc2c1C`, the cytotoxicity at 10 µM was determined as 5.22%.

As to `CN(Cc1ccsc1)C(=O)c1ccc(C2CCCO2)s1` (stereo not given), the cytotoxicity at 10 µM stood at 7.9%.

Regarding `CCc1cc(NCCc2cccnc2)n2nc(C)c(C)c2n1`, the cytotoxicity at 10 µM was 2.12%.

For the compound `CN1CCN(CC(C)(C)C)CC1CCO` (stereo not given), the cytotoxicity at 10 µM was found to be 1.88%.

On to `Cc1nc(N(C)C)nc(N(C)Cc2cnccn2)c1C`, for which the cytotoxicity at 10 µM stood at 3.4%.

As to `CCN1CCCC(C)(C(=O)NCc2nnnn2-c2ccccc2)C1` (stereo not given), the cytotoxicity at 10 µM was -17.7%.

With `Cc1nccn1CCN(C)c1nc(-c2cccnc2)nc2c1CCNC2`, the cytotoxicity at 10 µM was -21.2%.

`Cc1cccc(Cc2nc3c([nH]2)CCCNC3=O)c1`: the cytotoxicity at 10 µM is -12.9%.

As for `CCCN1CCC(Cc2noc(-c3[nH]cnc3C)n2)CC1`, the cytotoxicity at 10 µM is 1.34%.

As for `CN1CCN(c2cccc(NC(=O)NCc3csc(N(C)C)n3)c2)C1=O`, the cytotoxicity at 10 µM stood at 0.91%.

For `CN1CCN(CCCOc2ccccc2CN2C[C@H]3CC[C@H]2C3)CC1`, the cytotoxicity at 10 µM is -7.88%.

Regarding `O=C1CC2(CCN(C(=O)c3csc(-c4ccccc4)n3)C2)C(=O)N1` (stereo not given), the cytotoxicity at 10 µM was -1.25%.

Turning to `Cc1cc2occ(CC(=O)N3CCC4(CCCN(C)C4=O)C3)c2cc1Cl` (stereo not given), the cytotoxicity at 10 µM was -4.03%.

On to `CCC(C(=O)NC1CCCCC1)n1cccc(OC)c1=O` (stereo not given), for which the cytotoxicity at 10 µM is -2.23%.

For `Cc1nc(CNC(=O)c2ccc3c(c2)nc(N2CCOCC2)n3C)cs1`, the cytotoxicity at 10 µM was -1.76%.

In the case of `CCC(C(=O)N(C)C)n1ccc2ncccc2c1=O` (stereo not given), the cytotoxicity at 10 µM amounted to 3.63%.

As to `O=C(c1cnn2cc(CCO)cnc12)N1CCOC(C(F)(F)F)C1` (stereo not given), the cytotoxicity at 10 µM was 3.24%.

For the compound `CC(C)=CCN1CCN(Cc2ncc[nH]2)[C@H]2CS(=O)(=O)C[C@H]21`, the cytotoxicity at 10 µM is 5.44%.

Turning to `Cc1nc(CN2CCCC(CCNS(C)(=O)=O)C2)c[nH]1` (stereo not given), the cytotoxicity at 10 µM is -10.2%.

On to `CCn1nc(C(C)C)cc1C(=O)NCCCOC`, for which the cytotoxicity at 10 µM was -14.7%.

As to `CC[C@@]1(O)CCN(C(=O)c2ccc(SC)cc2)C[C@H]1O`, the cytotoxicity at 10 µM was -17.5%.

Consider `CCn1ncnc1C(C)NC(=O)C1CCN(C(C)C)CC1` (stereo not given), for which the cytotoxicity at 10 µM stood at 18.5%.

Consider `Cc1nc(C2CCCN(C(=O)CO)C2)cc(N2CCOCC2)n1` (stereo not given), for which the cytotoxicity at 10 µM was -12.9%.

Take `Cc1cc(CN2CCN(C(=O)C(C)C)[C@@H]3CS(=O)(=O)C[C@@H]32)ccc1F`: the cytotoxicity at 10 µM amounted to 3.41%.

For `CNc1cccc(C2CCCN(C(C)=O)C2)n1` (stereo not given), the cytotoxicity at 10 µM was -0.962%.

For `Cc1nc(O)c2nnn(C[C@H]3CCCN3C(=O)C(C)(C)C)c2n1`, the cytotoxicity at 10 µM was found to be 3.25%.

For the compound `N#Cc1cccnc1N1CCC(C2CCCCCN2C(=O)C2CC2)CC1` (stereo not given), the cytotoxicity at 10 µM amounted to 1.95%.

As to `Cc1cc(NC(=O)CN2CCn3c(nnc3C3CC3)C2)n(C)n1`, the cytotoxicity at 10 µM is -14%.

For `CCN1CCN(C)C(=O)C12CCN(Cc1csc(C)n1)CC2`, the cytotoxicity at 10 µM is 1.53%.

For `Cc1ccc(CNC(=O)CN2CCN(CC(O)c3ccco3)CC2)cc1` (stereo not given), the cytotoxicity at 10 µM turned out to be 2.71%.

Take `Cn1cc(C(=O)NC[C@@H]2OC[C@H]3CN(Cc4ccco4)CC[C@H]32)cn1`: the cytotoxicity at 10 µM is -13.4%.

For the compound `O=C(c1ccncc1F)N1CC[C@@H]2CN(c3ncccn3)CCO[C@@H]2C1`, the cytotoxicity at 10 µM is -77.2%.

Regarding `CN1CCN(Cc2cnc3n2CCN(Cc2cccnc2)CC3)CC1`, the cytotoxicity at 10 µM was 6.26%.

Consider `O=C(c1ccco1)N1CCCC2(CN(Cc3ccc(F)cc3)CCO2)C1` (stereo not given), for which the cytotoxicity at 10 µM is 0.0288%.

Take `c1cc(CN2C[C@@H]3OCCN(CC4CCCO4)[C@@H]3C2)ccn1` (stereo not given in full): the cytotoxicity at 10 µM was -80.2%.

Turning to `Cc1cc(N2CCN(C(=O)[C@@H]3C[C@H]4C=C[C@@H]3C4)CC2)cc(C)n1`, the cytotoxicity at 10 µM was -7.62%.
